According to ChEMBL document CHEMBL4610093, “Bioreductively Activatable Prodrug Conjugates of Combretastatin A-1 and Combretastatin A-4 as Anticancer Agents Targeted toward Tumor-Associated Hypoxia” (J Nat Prod, 2020):

Experiments:
[1] = target: T1, NADPH-cytochrome P450 oxidoreductase (Rattus norvegicus, UniProt P00388); assay: Substrate activity at rat NADPH-cytochrome P450 oxidoreductase expressed in supersomes assessed as compound cleavage after 90 mins in anaerobic condition by HPLC analysis; details: read-out: Drug degradation
T1 sequence (P00388 whole entry): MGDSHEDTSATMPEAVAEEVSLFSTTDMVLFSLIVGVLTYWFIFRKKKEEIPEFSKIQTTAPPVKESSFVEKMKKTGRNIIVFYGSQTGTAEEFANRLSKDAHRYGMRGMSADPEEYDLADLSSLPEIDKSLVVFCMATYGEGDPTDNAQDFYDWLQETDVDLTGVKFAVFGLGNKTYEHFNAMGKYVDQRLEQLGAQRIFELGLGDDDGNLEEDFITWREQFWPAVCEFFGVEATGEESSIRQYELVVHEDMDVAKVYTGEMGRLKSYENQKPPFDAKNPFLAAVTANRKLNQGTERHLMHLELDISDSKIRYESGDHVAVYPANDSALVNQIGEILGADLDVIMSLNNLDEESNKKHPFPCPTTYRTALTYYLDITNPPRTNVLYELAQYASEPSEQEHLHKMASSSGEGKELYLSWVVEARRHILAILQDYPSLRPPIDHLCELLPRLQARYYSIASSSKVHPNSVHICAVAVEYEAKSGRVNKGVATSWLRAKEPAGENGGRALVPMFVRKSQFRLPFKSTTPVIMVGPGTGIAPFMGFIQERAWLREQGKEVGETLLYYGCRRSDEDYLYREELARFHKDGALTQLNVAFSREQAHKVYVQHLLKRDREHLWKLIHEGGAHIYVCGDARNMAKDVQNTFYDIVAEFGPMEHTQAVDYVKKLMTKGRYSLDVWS
How it was run: (§1)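 Rat POR supersomes (0.006 U) with 0.8 mM NADPH, acting on compound diluted from 10 mM DMSO stock into 200 mM potassium phosphate pH 7.4 with 0.1% Triton X-100 and 400 µM protocatechuic acid. Made anaerobic by N2 evacuation/sparging plus 0.08 U protocatechuate dioxygenase. Incubated at 37 °C, quenched with acetonitrile, quantified by HPLC against standard curves; no-POR controls.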

A549 [2] = assay: Cytotoxicity against human A549 cells incubated for 4 hrs in anoxic condition followed by oxic exposure for 48 hrs by sulforhodamine B assay; assay type: functional
How it was run: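 Anoxic arm: A549 cells handled in an anaerobic chamber (≤10 ppm O2) with medium and plates preconditioned ≥48 h. 6000 cells/well, 2 h attachment. Serial dilutions from DMSO stocks, top final concentration 50 µg/mL, in duplicate. 4 h anaerobic drug exposure, then 48 h aerobic, then SRB readout.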

Tubulin (Homo sapiens) [3] = target: T2, Tubulin (Homo sapiens) (UniProt P68371+Q9H4B7+P0DPH7+P68366+Q13509+Q71U36+P04350+Q3ZCM7+P07437+P68363+Q9BQE3+Q6PEY2+Q13885+Q9BVA1+Q9BUF5); assay: Inhibition of [3H]colchicine binding to tubulin (unknown origin) at 5 uM incubated for 10 mins by scintillation counting relative to control; assay type: protein-complex assay
How it was run: (§2)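 Purified tubulin at 1.0 µM with 5.0 µM [3H]colchicine, in 1.0 M monosodium glutamate (pH 6.6), 0.5 mg/mL BSA, 0.1 M glucose-1-phosphate, 1.0 mM MgCl2, 1.0 mM GTP and 5% DMSO. Incubated 10 min at 37 °C, then filter-bound radioactivity counted. Percent inhibition taken against no-inhibitor controls, corrected for filter binding without tubulin.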

A549 [4] = assay: Ratio of GI50 for human A549 cells in oxic condition to GI50 for anoxic condition; assay type: functional
How it was run: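 A549 cells at 6000 cells/well. Drug exposure 4 h either anaerobic (≤10 ppm O2, preconditioned medium and plates) or under 95% air/5% CO2, then 48 h aerobic. SRB cytotoxicity read in duplicate, top final concentration 50 µg/mL. Ratio taken as oxic over anoxic value.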

Tubulin (Homo sapiens) [5] = target: T2, Tubulin (Homo sapiens); assay: Inhibition of [3H]colchicine binding to tubulin (unknown origin) at 1 uM incubated for 10 mins by scintillation counting relative to control; assay type: protein-complex assay; how it was run: as §2
A549 [6] = assay: Cytotoxicity against human A549 cells incubated for 52 hrs in oxic condition by sulforhodamine B assay; assay type: functional; details: A549, 52 h
How it was run: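 Normoxic arm: A549 cells at 6000 cells/well, 2 h attachment. Serial dilutions from DMSO stocks, top final concentration 50 µg/mL, in duplicate. Drug exposure 4 h under 95% air/5% CO2, then 48 h aerobic culture. Cytotoxicity read by SRB.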

[7] = Inhibition of bovine brain tubulin polymerisation preincubated for 15 mins followed by GTP addition and measured for 20 mins by turbidimetry based spectrophotometric method; parameters: species or system Bos taurus
How it was run: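 Bovine brain tubulin at 1.0 mg/mL (10 µM) in 0.8 M monosodium glutamate (pH 6.6) with 4% DMSO and compound. Preincubated 15 min at 30 °C, chilled, then 0.4 mM GTP added. Temperature jumped from 0 to 30 °C; turbidity at 350 nm followed for 20 min. IC50 is the concentration halving extent of assembly.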

[8] = Stability of the compound in pH 7.4 potassium phosphate buffer assessed as compound hydrolysis after 48 hrs; assay type: physicochemical; details: read-out: Drug degradation
4T1 [9] = assay: Induction of vascular damage in mouse 4T1 cells harboring firefly luciferase reporter gene implanted BALB/C mouse assessed as reduction in light emission at 120 mg/kg, ip measured after 4 hrs by Bioluminescence imaging analysis; assay type: functional; parameters: scale not given: the % may be the effect or the level left
How it was run: (§3)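 Orthotopic 4T1-luc mammary fat pad tumours (10–12 mm) in female BALB/c mice. Single IP dose of 120 mg/kg in saline given right after baseline imaging. Dynamic BLI over about 20 min after subcutaneous D-luciferin (120 mg/kg), repeated with fresh luciferin at 4, 24 and 48 h. Signal compared by area under the light emission curve.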

4T1 [10] = assay: Induction in necrosis in tumor of BALB/C mouse implanted with mouse 4T1 cells harboring firefly luciferase reporter gene at 120 mg/kg, ip measured after 72 to 96 hrs by hematoxylin and eosin staining based assay (reference value: 46%); assay type: functional
4T1 [11] = assay: Induction of vascular damage in mouse 4T1 cells harboring firefly luciferase reporter gene implanted BALB/C mouse assessed as reduction in light emission at 120 mg/kg, ip measured up to 72 hrs by Bioluminescence imaging analysis; assay type: functional; parameters: scale not given: the % may be the effect or the level left; how it was run: as §3
4T1 [12] = assay: Induction in necrosis in tumor of BALB/C mouse implanted with mouse 4T1 cells harboring firefly luciferase reporter gene at 180 mg/kg, ip measured after 72 to 96 hrs by hematoxylin and eosin staining based assay (reference value: 46%); assay type: functional
[13] = target: T1, NADPH-cytochrome P450 oxidoreductase; assay: Substrate activity at rat NADPH-cytochrome P450 oxidoreductase expressed in supersomes assessed as compound cleavage after 24 hrs in anaerobic condition by HPLC analysis; details: read-out: Activity; how it was run: as §1
[14] = Solubility of the compound in DMSO; assay type: physicochemical
[15] = Solubility of the compound in buffered saline; assay type: physicochemical; details: buffer
[16] = Solubility of the compound in water; assay type: physicochemical; details: buffer
[17] = Stability of the compound in pH 7.4 potassium phosphate buffer assessed as spontaneous compound hydrolysis measured for 150 mins; assay type: physicochemical; details: pH 7.4, 2.5 h
[18] = Stability of the compound in pH 7.4 potassium phosphate buffer assessed as compound hydrolysis after 24 to 48 hrs; assay type: physicochemical

SMILES | metabolised at 1.5 h [1] [%] | GI50 (A549 [2]) [nM] | inhibition (Tubulin (Homo sapiens) [3]) [%] | RatioGI50 (A549 [4]) | GI50 (A549 [6]) [nM] | IC50 [7] [nM] | degraded at 48 h [8] [%] | further results
COc1ccc(/C=C\c2cc(OC)c(OC)c(OC)c2)c(OC(C)c2ccc([N+](=O)[O-])s2)c1O (centres undefined) | 5.6 | 260 | 90 | 0.69 | 180 | 840 | 0.5 | inhibition (Tubulin (Homo sapiens) [5]): 34%
COc1ccc(/C=C\c2cc(OC)c(OC)c(OC)c2)cc1OC(C)c1ccc([N+](=O)[O-])s1 (centres undefined) | 4.1 | 38 | 15 | 4 | 150 | > 20000 | – | –
COc1cc(/C=C\c2ccc(OC)c(OC(C)c3ccc([N+](=O)[O-])s3)c2O)cc(OC)c1OC (centres undefined) | 25.5 | 51 | 72 | 6.1 | 310 | 6200 | 0 | –
COc1ccc(/C=C\c2cc(OC)c(OC)c(OC)c2)cc1O [COMBRETASTATIN A4] | – | 6.1 | – | – | 4.7 | – | – | –
Nc1n[n+]([O-])c2ccccc2[n+]1[O-] [TIRAPAZAMINE] | – | 6800 | – | 9.2 | 63000 | – | – | –
COc1ccc(/C=C\c2cc(OC)c(OC)c(OC)c2)cc1OP(=O)([O-])[O-].[Na+].[Na+] [FOSBRETABULIN DISODIUM] | – | – | – | – | – | – | – | Activity (4T1 [9]): >99%; Activity (4T1 [10]): 70%; Activity (4T1 [11]): >90%
COc1cc(/C=C\c2ccc(OC)c3c2OC(c2ccc([N+](=O)[O-])s2)O3)cc(OC)c1OC (centres undefined) | – | 33 | 25 | 1.4 | 46 | 1700 | – | –
O=[N+]([O-])c1nccn1CC(O)CNCCBr (centres undefined) | – | 24000 | – | – | > 89000 | – | – | –
COc1cc(/C=C\c2ccc(OC)c(OC(C)c3ccc([N+](=O)[O-])s3)c2OS(=O)(=O)c2ccc(C)cc2)cc(OC)c1OC (centres undefined) | 13.5 | 3300 | – | 1.4 | 4600 | > 20000 | 0.84 | –
COc1ccc(/C=C\c2cc(OC)c(OC)c(OC)c2)c(O)c1O [COMBRETASTATIN A-1] | – | 820 | 99.6 | – | 1200 | – | – | –
COc1cc(/C=C\c2ccc(OC)c(OCc3ccc([N+](=O)[O-])s3)c2O)cc(OC)c1OC | 17.9 | 690 | 58 | 0.46 | 320 | 4300 | 0 | –
COc1ccc(/C=C\c2cc(OC)c(OC)c(OC)c2)cc1OC(C)(C)c1ccc([N+](=O)[O-])s1 | 25.4 | 53 | 33 | 41.5 | 2200 | > 20000 | 0.69 | Activity (4T1 [12]): 47 - 55%; metabolised at 24 h [13]: 100%; solubility [14]: Soluble; solubility [15]: Insoluble; solubility [16]: Insoluble
COc1cc(/C=C\c2ccc(OC)c(OCc3ccc([N+](=O)[O-])s3)c2OS(=O)(=O)c2ccc(C)cc2)cc(OC)c1OC | – | 520 | – | 0.85 | 440 | > 20000 | 0.25 | –
COc1ccc(/C=C\c2cc(OC)c(OC)c(OC)c2)cc1OCc1ccc([N+](=O)[O-])s1 | 2.7 | 32 | 26 | 3.4 | 110 | > 20000 | 0.35 | –
COc1cc(/C=C\c2ccc(OC)c(OC(C)c3ccc([N+](=O)[O-])s3)c2OC(C)C)cc(OC)c1OC (centres undefined) | 3.8 | 1200 | – | 2.4 | 2900 | > 20000 | 0.69 | –
COc1ccc(/C=C\c2cc(OC)c(OC)c(OC)c2)c(OC(C)C)c1O | – | 46 | 94 | – | 63 | 820 | – | inhibition (Tubulin (Homo sapiens) [5]): 72%
COc1ccc(/C=C\c2cc(OC)c(OC)c(OC)c2)c(OS(=O)(=O)c2ccc(C)cc2)c1O | – | 190 | 84 | – | 65 | 840 | – | inhibition (Tubulin (Homo sapiens) [5]): 50%
COc1cc(/C=C\c2ccc(OC)c3c2OC(C)(c2ccc([N+](=O)[O-])s2)O3)cc(OC)c1OC (centres undefined) | – | 720 | – | 0.76 | 550 | > 20000 | – | –
COc1cc(/C=C\c2ccc(OC)c(OC(C)(C)c3ccc([N+](=O)[O-])s3)c2OC(C)C)cc(OC)c1OC | 7.6 | 490 | – | 3.1 | 1500 | 9500 | 4.03 | –
COc1ccc(/C=C\c2cc(OC)c(OC)c(OC)c2)c(OCc2ccc([N+](=O)[O-])s2)c1O | 14.2 | 280 | 92 | 0.61 | 170 | 1700 | 0 | inhibition (Tubulin (Homo sapiens) [5]): 53%
COc1ccc(/C=C\c2cc(OC)c(OC)c(OC)c2)c(OC(C)(C)c2ccc([N+](=O)[O-])s2)c1O | 100 | 480 | 43 | 12.5 | 6000 | 1300 | – | Stability [17]: Stable; Stability [18]: Unstable
COc1cc(/C=C\c2ccc(OC)c(OCc3ccc([N+](=O)[O-])s3)c2OC(C)C)cc(OC)c1OC | 1.1 | 300 | – | 6.3 | 1900 | 12000 | 1.59 | –
